Assay results collected from several papers.
Compare with care: the assays were run in different laboratories.
FLT3 D835Y: Receptor-type tyrosine-protein kinase FLT3 (FLT3, Homo sapiens, UniProt P36888, D835Y)
FLT3 D835H: Receptor-type tyrosine-protein kinase FLT3 (FLT3, Homo sapiens, UniProt P36888, D835H)
FLT3 D835V: Receptor-type tyrosine-protein kinase FLT3 (FLT3, Homo sapiens, UniProt P36888, D835V)
FLT3: Receptor-type tyrosine-protein kinase FLT3 (FLT3, Homo sapiens, UniProt P36888)
FLT3 autoinhibited: Receptor-type tyrosine-protein kinase FLT3, autoinhibited (FLT3, Homo sapiens, UniProt P36888)
FLT3 K663Q: Receptor-type tyrosine-protein kinase FLT3 (FLT3, Homo sapiens, UniProt P36888, K663Q)
FLT3 N841I: Receptor-type tyrosine-protein kinase FLT3 (FLT3, Homo sapiens, UniProt P36888, N841I)
FLT3 F691L/ITD: Receptor-type tyrosine-protein kinase FLT3 (FLT3, Homo sapiens, UniProt P36888, F691L/ITD)
FLT3 R834Q: Receptor-type tyrosine-protein kinase FLT3 (FLT3, Homo sapiens, UniProt P36888, R834Q)

SMILES | target | assay | setting | remaining binding
CN1CCN(c2ccc(Nc3nccc(-c4ccccc4)n3)cc2C(F)(F)F)CC1 | FLT3 D835Y | binding | 10 µM | 1.3%
COc1ncc2cc3ccccc3nc2c1C#N | FLT3 D835H | cell-free assay, competition with immobilised ligand | 5 µM | 89%
COc1cnc(Nc2cccc(S(N)(=O)=O)c2)nc1N1CCN(c2ccccc2)CC1 | FLT3 D835V | binding, competition with immobilised ligand | 1 µM | 49%
O=C(c1ccc(Nc2ncc(Cl)c(-c3ccc(Cl)s3)n2)cc1)N1CCC(N2CCCC2)CC1 | FLT3 | binding, competition with immobilised ligand | 1 µM | 10%
C=CC(=O)N1CCC(C(=O)NCC(=O)N2CCN(c3nc(-c4cnc(N)nc4C(F)F)nc(N4CCOCC4)n3)CC2)CC1 | FLT3 autoinhibited | binding, competition with immobilised ligand | 1 µM | 99%
O=C(Nc1c[nH]nc1C(=O)NC1CCNCC1)c1cc(F)cc(F)c1 | FLT3 | binding, competition with immobilised ligand | 1 µM | 100%
CC(C)CC(=O)N1CCc2nc(-c3ccc(Br)cc3)nc(N(C)Cc3ccccc3)c2C1 | FLT3 K663Q | cell-free assay, competition with immobilised ligand | 0.1 µM | 100%
N[C@@H]1CCN(c2nccc(-c3cnn4ncccc34)n2)C1 | FLT3 D835Y | binding | 1 µM | 97%
COc1cnc(Nc2cccc(S(N)(=O)=O)c2)nc1N1CCN(c2ccccc2)C(=O)C1 | FLT3 D835H | binding, competition with immobilised ligand | 1 µM | 93%
C[C@@H](c1ccc(-n2cnc3c(N)ncnc32)cc1)N1CCc2nn(C)c(Cc3ccccc3)c2C1=O | FLT3 N841I | binding, competition with immobilised ligand | 0.1 µM | 97%
O=C(NCCCN1CCOCC1)c1ccc(Nc2ncc(Cl)c(-c3ccc(Cl)s3)n2)cc1 | FLT3 D835Y | binding, competition with immobilised ligand | 1 µM | 1.8%
Cc1nc(N2CC[C@@H](O)C2)ncc1-c1cc(C(F)(F)F)cc2[nH]ncc12 | FLT3 F691L/ITD | binding, competition with immobilised ligand | 1 µM | 69%
CN(c1nccc(-c2cnn3ncccc23)n1)C1CC1 | FLT3 D835Y | binding | 1 µM | 85%
O=C(NC1CCC1)c1ccc2nc(-c3cccc(NS(=O)(=O)NCCN4CCCCC4)c3)cn2c1 | FLT3 F691L/ITD | cell-free assay, competition with immobilised ligand | 10 µM | 80%
CC(C)(C)c1ccc(-c2nc(CBr)nn2-c2cccc(O)c2)cc1 | FLT3 | cell-free assay, competition with immobilised ligand | 10 µM | 82%
NS(=O)(=O)c1cc(NC(=O)C2(c3ccccc3Cl)CC2)ccc1Oc1cccc(Cl)c1 | FLT3 D835Y | cell-free assay, competition with immobilised ligand | 1 µM | 100%
CCN1CCN(Cc2ccc(C(=O)Nc3ccc(C)c(Oc4ccc5c(c4)CC(=O)N5)c3)cc2C(F)(F)F)CC1 | FLT3 autoinhibited | binding, competition with immobilised ligand | 1 µM | 100%
COc1ccnn2ncc(-c3ccnc(N(C)C)n3)c12 | FLT3 D835Y | binding | 1 µM | 97%

SMILES | target | assay | setting | remaining binding
CN(C)C(=O)Cn1cc(-c2nc([C@@](C)(c3ccc(-c4cnc(N)nc4)cc3)C3CC3)no2)cn1 | FLT3 | cell-free assay, competition with immobilised ligand | 1 µM | 97%
CC1CCCN1c1nccc(-c2cnn3ncccc23)n1 (stereo not drawn) | FLT3 N841I | binding | 1 µM | 75%
O=c1nc(-c2ccccn2)sc2ccccc12 | FLT3 | binding, competition with immobilised ligand | 1 µM | 93%
O=C(c1ccc(Nc2nccc(-c3cc4ccccc4s3)n2)cc1)N1CCC(N2CCCC2)CC1 | FLT3 R834Q | binding, competition with immobilised ligand | 1 µM | 30%
O=C(NCCCC1CCCCC1)c1ccc(CNC(=O)c2cnn(-c3ccccc3)c2C(F)(F)F)cc1 | FLT3 R834Q | cell-free assay, competition with immobilised ligand | 0.1 µM | 100%
c1cncc(-c2cccc(Nc3nccc(NC4CCCCC4)n3)c2)c1 | FLT3 D835Y | binding, competition with immobilised ligand | 10 µM | 1.4%
CN(C)C(=O)Cn1cc(-c2nc(C3(c4ccc(-c5cnc(N)nc5)cc4)CC3)no2)cn1 | Receptor-type tyrosine-protein kinase FLT3 (FLT3, Homo sapiens, UniProt P36888, D835V/ITD) | cell-free assay, competition with immobilised ligand | 1 µM | 89%
CN(CCCC(F)(F)F)c1nccc(-c2cnn3ncccc23)n1 | FLT3 K663Q | binding | 1 µM | 88%
Cc1cnc(Nc2ccc(C(=O)N3CCC(N4CCCC4)CC3)cc2)nc1-c1cc2ccccc2s1 | FLT3 autoinhibited | binding, competition with immobilised ligand | 1 µM | 9.5%
O=C(NCC1CCOCC1)c1n[nH]cc1NC(=O)c1c(F)cccc1F | FLT3 D835Y | binding, competition with immobilised ligand | 1 µM | 89%
CN1CCN(c2ccc(Nc3nccc(-c4cccc([N+](=O)[O-])c4)n3)cc2C(F)(F)F)CC1 | FLT3 D835H | binding | 10 µM | 1.1%
CNC(=O)[C@@H]1CC[C@@H](n2c(-c3ccc4cnccc4c3)nc3ccc(C(=O)NCc4cccc(C(N)=O)c4)cc32)C1 | FLT3 D835Y | binding, competition with immobilised ligand | 1 µM | 100%
C[C@H](c1ccc(F)cc1)N(Cc1cccc(C(=O)O)c1)C(=O)c1cnc2ccccc2c1 | FLT3 D835V | cell-free assay, competition with immobilised ligand | 1 µM | 98%
O=C(c1ccc(Nc2ncc(Cl)c(-c3cc4ccccc4s3)n2)cc1)N1CCC(N2CCCC2)CC1 | FLT3 F691L/ITD | binding, competition with immobilised ligand | 1 µM | 2.7%
C[C@H]1CCN(c2nccc(-c3cnn4ncccc34)n2)C1 | FLT3 | binding | 1 µM | 81%
Nc1ncc2c(n1)-c1c([nH]c3ccc(C#CC4CC4)cc13)CCCC2 | FLT3 K663Q | binding, competition with immobilised ligand | 1 µM | 77%
O=C(NCCCN1CCOCC1)c1ccc(Nc2nccc(-c3cc4ccccc4s3)n2)cc1 | FLT3 K663Q | binding, competition with immobilised ligand | 1 µM | 35%
CN(C)c1nccc(-c2cnc3ncccn23)n1 | FLT3 D835V | binding | 1 µM | 68%
